# Data from ChEMBL document CHEMBL1128295 (J Med Chem, 1995).
# “And” between values parts separate entries of the source, which are not always exact repeats. Equal entries are not always repeated. The source made the active and inactive calls. The rule behind the calls is not given here.
# What was measured:
# [1] = target: Histamine H1 receptor (Cavia porcellus) (UniProt P31389); test: Contractile effect on isolated guinea pig ileal segments is a measure of H1 (histamine) receptor agonistic activity relative to histamine.; type: functional
# [2] = target: Histamine H1 receptor (Cavia porcellus) (UniProt P31389); test: The H1 receptor-mediated nature of the ileum contractionhas been verified by competition experiments with the H1 receptor antagonist mepyramine; type: functional, tissue-based
# [3] = target: Histamine H2 receptor (Cavia porcellus) (UniProt P47747); test: Histamine H2 receptor agonism activity was determined on the isolated Guinea pig Atrium was determined as Intrinsic activity with respect to Histamine; type: functional
# Summary of the method: (§1)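 Spontaneously beating guinea pig right atrium, isometric, resting force 5 mN, (R,S)-metoprolol 300 nM present throughout.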
# [4] = target: Histamine H1 receptor (Cavia porcellus) (UniProt P31389); test: Contractile effect on isolated guinea pig ileal segments by H1 (histamine) receptor agonism.; type: functional
# [5] = target: Histamine H1 receptor (Cavia porcellus) (UniProt P31389); test: H1-Histamine receptor agonism on Guinea pig aorta was evaluated as Intrinsic activity given as 1.0 with respect to histamine (paired 't'test;p>0.05); type: functional, tissue-based
# Summary of the method: (§2)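 Endothelium-denuded 4–6 mm guinea pig thoracic aortic rings, isometric (preload 10 mN), modified Krebs-Henseleit, 37 °C, 95% O2/5% CO2. […] Cumulative curves with 30 μM corticosterone, 100 μM cimetidine, 0.1 μM (R,S)-propranolol and phentolamine present.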
# [6] = target: Histamine H1 receptor (Cavia porcellus) (UniProt P31389); test: H1-Histamine receptor agonism on Guinea pig aorta was evaluated as Intrinsic activity given as 1.0 with respect to histamine (paired 't'test;p>0.05)(SEM 0.01-0.12); type: functional, tissue-based
# [7] = target: Histamine H1 receptor (Cavia porcellus) (UniProt P31389); test: Contractile effects on guinea pig aorta as histamine H1 receptor agonism; type: functional, tissue-based; summary of the method: as §2
# [8] = target: Histamine H1 receptor (Cavia porcellus) (UniProt P31389); test: H1-Histamine receptor agonism on guinea pig ileum as intrinsic activity given as 1.0 with respect to histamine (paired 't'test; p>0.05).; type: functional, tissue-based
# [9] = target: Histamine H1 receptor (Cavia porcellus) (UniProt P31389); test: Contractile effect on isolated guinea pig aorta is a measure of H1 (histamine) receptor agonistic activity relative to histamine; type: functional, tissue-based; summary of the method: as §2
# [10] = target: Histamine H1 receptor (Cavia porcellus) (UniProt P31389); test: Contractile effects of compound on the guinea pig aorta as a measure of histamine H1 receptor agonism; f - effect could be antagonized with 1 pM mepyramine added to the bath solution when a plateau was reached.; type: functional, tissue-based; details: filed as agonist, in the assay text read “1 µM mepyramine” for “1 pM mepyramine”; summary of the method: as §2
# [11] = target: Histamine H2 receptor (Cavia porcellus) (UniProt P47747); test: Histamine H2 receptor agonism activity was determined on the isolated Guinea pig Atrium was determined as pD'2; type: functional; summary of the method: as §1
# [12] = target: Histamine H1 receptor (Cavia porcellus) (UniProt P31389); test: H1-Histamine receptor agonism on Guinea pig aorta was evaluated as Intrinsic activity given as 1.0 with respect to histamine (paired 't'test;p>0.05) (SEM 0.01-0.12); type: functional, tissue-based; summary of the method: as §2
# [13] = target: Histamine H1 receptor (Cavia porcellus) (UniProt P31389); test: The H1 receptor-mediated nature of the ileum contractionhas been verified by competition experiments with the H1 receptor antagonist mepyramine;O=effect could be antagonized with 1 uM Mepyramine added to the bath solution when a plateau was rea; type: functional, tissue-based
# [14] = target: Histamine H1 receptor (Cavia porcellus) (UniProt P31389); test: The H1 receptor-mediated nature of the ileum contractionhas been verified by competition experiments with the H1 receptor antagonist mepyramine; O=effect could be antagonized with 1 uM Mepyramine added to the bath solution when a plateau was re; type: functional, tissue-based
# [15] = target: Histamine H1 receptor (Cavia porcellus) (UniProt P31389); test: H1-Histamine receptor agonism on Guinea pig aorta was evaluated as Intrinsic activity given as 1.0 with respect to histamine (paired 't'test;p>0.05) (SEM0.03-0.18); type: functional, tissue-based; summary of the method: as §2
# [16] = target: Histamine H1 receptor (Mus musculus) (UniProt P70174); test: In vivo binding of H1 receptor Agonists measured by binding of [3H]mepyramine to Mouse cerebral cortex at the dosage of ( 100 mg/kg(no. of mice treated= 3 ); details: at 100 mg/kg
# [17] = target: Histamine H1 receptor (Mus musculus) (UniProt P70174); test: In vivo binding of H1 receptor Agonists measured by binding of [3H]-Mepyramine to Mouse cerebral cortex at the dosage of ( 300 mg/kg(no. of mice treated= 3 ); details: at 300 mg/kg
# [18] = target: Histamine H1 receptor (Mus musculus) (UniProt P70174); test: In vivo binding of H1 receptor Agonists measured by binding of [3H]mepyramine to Mouse cerebral cortex at the dosage of ( 3 mg/kg(no. of mice treated=5 ); details: at 3 mg/kg
# [19] = target: Histamine H1 receptor (Mus musculus) (UniProt P70174); test: In vivo binding of H1 receptor Agonists measured by binding of [3H]mepyramine to Mouse cerebral cortex at the dosage of ( 30 mg/kg(no. of mice treated= 5 ); details: at 30 mg/kg
# [20] = target: Histamine H1 receptor (Mus musculus) (UniProt P70174); test: In vivo binding of H1 receptor Agonists measured by binding of [3H]mepyramine to Mouse cerebral cortex at the dosage of ( 10 mg/kg(no. of mice treated=5 ); details: at 10 mg/kg
# [21] = species: Cavia porcellus; test: Relative activity with respect to Histamine on guinea pig ileum..; type: functional
# Summary of the method: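 Guinea pig ileum segments (either sex), 1.5 cm, mounted isotonically under 5 mN preload in Tyrode solution with 0.1 μM atropine, 95% O2/5% CO2 gassed, 37 °C. […] Potency is read from graphically analysed concentration–effect curves as geometric means.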
# Chain of Histamine H2 receptor (Cavia porcellus) (P47747 whole entry): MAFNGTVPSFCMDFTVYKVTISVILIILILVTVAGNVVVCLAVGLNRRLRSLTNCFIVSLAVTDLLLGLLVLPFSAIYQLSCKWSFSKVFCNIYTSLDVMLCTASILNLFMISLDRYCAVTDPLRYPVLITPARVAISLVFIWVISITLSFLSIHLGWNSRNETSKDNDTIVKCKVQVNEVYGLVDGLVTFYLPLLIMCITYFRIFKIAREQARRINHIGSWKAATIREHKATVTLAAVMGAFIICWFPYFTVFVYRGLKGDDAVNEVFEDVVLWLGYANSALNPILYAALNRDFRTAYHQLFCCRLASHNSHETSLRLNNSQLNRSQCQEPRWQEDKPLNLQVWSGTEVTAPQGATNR
# Chain of Histamine H1 receptor (Cavia porcellus) (P31389 whole entry): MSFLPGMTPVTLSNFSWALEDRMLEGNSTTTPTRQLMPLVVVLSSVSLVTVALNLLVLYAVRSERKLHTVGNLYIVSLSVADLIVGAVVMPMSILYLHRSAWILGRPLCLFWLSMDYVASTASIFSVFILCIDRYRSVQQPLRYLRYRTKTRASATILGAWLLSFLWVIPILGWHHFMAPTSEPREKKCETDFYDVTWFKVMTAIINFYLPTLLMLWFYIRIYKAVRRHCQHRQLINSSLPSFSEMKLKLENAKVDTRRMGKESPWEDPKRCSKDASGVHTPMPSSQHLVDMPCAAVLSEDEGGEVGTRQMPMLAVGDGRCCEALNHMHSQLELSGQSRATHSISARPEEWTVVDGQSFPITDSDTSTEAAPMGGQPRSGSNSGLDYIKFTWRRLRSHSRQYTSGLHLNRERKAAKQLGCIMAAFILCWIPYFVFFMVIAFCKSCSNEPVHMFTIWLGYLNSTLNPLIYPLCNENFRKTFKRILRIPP
# Chain of Histamine H1 receptor (Mus musculus) (P70174 whole entry, looked up): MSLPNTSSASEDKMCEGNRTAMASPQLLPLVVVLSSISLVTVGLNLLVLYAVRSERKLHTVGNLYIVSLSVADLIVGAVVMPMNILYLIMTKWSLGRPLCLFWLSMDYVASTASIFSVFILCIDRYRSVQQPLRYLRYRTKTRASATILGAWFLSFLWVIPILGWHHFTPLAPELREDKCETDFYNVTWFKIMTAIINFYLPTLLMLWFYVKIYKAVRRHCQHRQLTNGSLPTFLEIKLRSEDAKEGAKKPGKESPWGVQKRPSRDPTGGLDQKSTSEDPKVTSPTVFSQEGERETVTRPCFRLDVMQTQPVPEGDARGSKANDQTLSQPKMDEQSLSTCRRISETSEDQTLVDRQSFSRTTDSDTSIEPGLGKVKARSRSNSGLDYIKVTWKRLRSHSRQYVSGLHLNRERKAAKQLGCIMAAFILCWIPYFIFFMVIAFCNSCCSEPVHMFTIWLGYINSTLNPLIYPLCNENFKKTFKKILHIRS
SMILES,Relative activity [1],pKb [2],pD2 [4],Intrinsic activity [8],Relative activity [9],also measured
Cc1ncc(CCN)[nH]1,15%,–,–,–,–,–
NCCc1c[nH]cn1,–,9.09,6.7,–,–,Intrinsic activity [3]: 1; Intrinsic activity [5]: 1.06
NCCc1c[nH]c(-c2ccc[nH]2)n1,14%,9.03,5.86,0.93,12%,Intrinsic activity [6]: 0.74; pKb [7]: 9.27
NCCc1c[nH]c(Cc2ccccc2Cl)n1,3%,8.91,5.11,0.54,0.2%,pKb [10]: Agonist; Intrinsic activity [5]: 0.38
NCCc1c[nH]c(-c2ccco2)n1,47%,9.16,6.37,1,23%,pD'2 [11]: < 3; Intrinsic activity [3]: 0.36; Intrinsic activity [12]: 0.47; pKb [7]: 9.28
NCCc1c[nH]c(-c2cncc(Br)c2)n1,70%,9.03,6.54,1,–,–
CNCCc1ccccn1,8%,–,–,–,–,–
NCCc1nccs1,45%,9.17,6.36,1,18%,pKb [7]: 9.02; Intrinsic activity [5]: 1.02; Relative activity [21]: 20%
NCCc1c[nH]c(-c2cc3ccccc3c3ccccc23)n1,–,4.73,–,0,–,–
NCCc1c[nH]c(C(F)(F)F)n1,7%,9.19,5.57,1,–,Intrinsic activity [3]: 0.55
NCCc1c[nH]c(Cc2ccsc2)n1,4%,8.97,5.26,1,0.9%,pKb [10]: Agonist; Intrinsic activity [5]: 0.4
NCCc1c[nH]c(Cc2cccc(Cl)c2)n1,2%,8.81,4.88,0.76,0.4%,pKb [10]: Agonist; Intrinsic activity [5]: 0.51
NCCc1c[nH]c(-c2csc(Br)c2)n1,26%,9.04,6.11,1,11%,Intrinsic activity [6]: 0.6; pKb [7]: 8.63
NCCc1c[nH]c(Cc2cccs2)n1,3%,8.92,5.09,1,0.8%,pKb [10]: Agonist; Intrinsic activity [6]: 0.45

# Second part, led by results:
Relative activity [1],pKb [2],pD2 [4],Intrinsic activity [8],Relative activity [9],SMILES,also measured
< 1%,–,4.6,0.24,–,NCCc1c[nH]c(-c2ccc(C(F)(F)F)cc2)n1,pKb [13]: Active
10% and 31%,8.87,6.2,1,19%,NCCc1c[nH]c(-c2ccccc2)n1,pD'2 [11]: < 3; Intrinsic activity [3]: 0.2; pKb [7]: 9.1; Intrinsic activity [5]: 0.86
< 1%,–,4.47,0.26,–,NCCc1c[nH]c(-c2ccccc2C(F)(F)F)n1,pKb [13]: Active
< 1%,–,4.57,0.28,–,NCCc1c[nH]c(Cc2cccc(C(F)(F)F)c2)n1,pKb [14]: Active
66%,9.13,6.52,1,19%,NCCc1c[nH]c(-c2ccsc2)n1,pD'2 [11]: < 3; Intrinsic activity [6]: 0.43; Intrinsic activity [3]: 0.13; pKb [7]: 9.01
–,–,–,1,–,NCCc1c[nH]c(-c2cccc(Br)c2)n1,Intrinsic activity [3]: 0; Intrinsic activity [5]: 0.64
46%,8.93,6.36,1,12%,NCCc1c[nH]c(-c2cccs2)n1,pD'2 [11]: < 3; Intrinsic activity [3]: 0.25; Intrinsic activity [15]: 0.5; pKb [7]: 8.83
128%,9.14,6.81,1,94%,NCCc1c[nH]c(-c2cccc(C(F)(F)F)c2)n1,pD'2 [11]: 3.48; Control [16]: 112%; Intrinsic activity [3]: 0; Control [17]: 129%; pKb [7]: 9.04; Control [18]: 101%; Intrinsic activity [5]: 0.8; Control [19]: 98%; Control [20]: 122%
54%,8.92,6.43,1,–,NCCc1c[nH]c(-c2cccc(OC(F)(F)F)c2)n1,–
–,–,–,0,–,NCCc1c[nH]c(Cc2ccc(C(F)(F)F)cc2)n1,PkB [2]: 4.53
–,3.55,–,0,–,NCCc1c[nH]c(Cc2ccccc2C(F)(F)F)n1,–
87%,–,–,–,–,NCCc1c[nH]c(-c2cccc(F)c2)n1,–
81%,–,–,–,–,NCCc1c[nH]c(-c2cccc(Cl)c2)n1,–
40%,–,–,–,–,COc1cccc(-c2nc(CCN)c[nH]2)c1,–
1%,–,4.85,0.24,–,NCCc1c[nH]c(-c2ccc3ccccc3c2)n1,pKb [14]: Active
15%,9.04,5.87,1,–,Cc1cccc(-c2nc(CCN)c[nH]2)c1,–
96%,9.28,6.68,1,47%,NCCc1c[nH]c(-c2cccc(I)c2)n1,pD'2 [11]: 3.76; Intrinsic activity [3]: 0; pKb [7]: 9.13; Intrinsic activity [5]: 0.49
